Reference: ChEMBL document CHEMBL4414558, “Dehydroabietylamine Ureas and Thioureas as Tyrosyl-DNA Phosphodiesterase 1 Inhibitors That Enhance the Antitumor Effect of Temozolomide on Glioblastoma Cells” (J Nat Prod, 2019)

How the values were obtained:
[1] = molecular target: Tyrosyl-DNA phosphodiesterase 1 (Homo sapiens, UniProt Q9NUW8); assay: Inhibition of recombinant TDP1 (unknown origin) using 5'-(5,6 FAM-aac gtc agg gtc ttc c-BHQ1)-3' as substrate measured every 55 secs for 8 mins by fluorescence based assay
Method in brief: (§1)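 Purified TDP1, either wild-type or the H493R mutant, tested against the fluorogenic substrate. The IC50 is the compound concentration that cuts enzyme activity by 50%.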

U-87 MG [2] = assay: Cytotoxicity activity against human U87MG cells assessed as reduction in cell viability incubated for 72 hrs by MTT assay; format: cell-based, U-87MG ATCC
SNB-19 [3] = assay: Cytotoxicity activity against human SNB19 cells assessed as reduction in cell viability incubated for 72 hrs by MTT assay; format: cell-based; conditions: SNB-19, 72 h
[4] = molecular target: Poly [ADP-ribose] polymerase 2 (Homo sapiens) (UniProt Q9UGN5); assay: Inhibition of PARP2 (unknown origin) assessed as residual activity at 100 uM relative to control
[5] = Cytotoxicity activity against human SK-MEL-8 cells assessed as reduction in cell viability incubated for 72 hrs by MTT assay; format: cell-based
T98G = assay: Cytotoxicity activity against human T98G cells assessed as reduction in cell viability incubated for 72 hrs by MTT assay; format: cell-based
[6] = molecular target: Tyrosyl-DNA phosphodiesterase 1 (Homo sapiens, UniProt Q9NUW8, H493R); assay: Inhibition of recombinant TDP1 H493R mutant (unknown origin) using 5'-(5,6 FAM-aac gtc agg gtc ttc c-BHQ1)-3' as substrate measured every 55 secs for 8 mins by fluorescence based assay; method in brief: as §1
A549 = assay: Cytotoxicity activity against human A549 cells assessed as reduction in cell viability incubated for 72 hrs by MTT assay; format: cell-based; conditions: A549, 72 h
U-937 = assay: Cytotoxicity activity against human U937 cells assessed as reduction in cell viability incubated for 72 hrs by MTT assay; format: cell-based; conditions: U-937, 72 h
[7] = Cytotoxicity activity against human MDA-MB cells assessed as reduction in cell viability incubated for 72 hrs by MTT assay; format: cell-based
[8] = molecular target: Poly [ADP-ribose] polymerase 1 (Homo sapiens) (UniProt P09874); assay: Inhibition of PARP1 (unknown origin) assessed as residual activity at 100 uM relative to control
MCF7 = assay: Cytotoxicity activity against human MCF7 cells assessed as reduction in cell viability incubated for 72 hrs by MTT assay; format: cell-based; conditions: MCF7, 72 h
WI-38 = assay: Cytotoxicity activity against human WI38 cells assessed as reduction in cell viability incubated for 72 hrs by MTT assay; format: cell-based; conditions: WI-38, 72 h
SNB-19 [9] = assay: Potentiation of TMZ-induced cytotoxicity against human SNB19 cells assessed as cell viability at 75 uM incubated for 72 hrs in presence of 2000 uM TMZ by MTT assay (Rvb =100%); format: functional
SNB-19 [10] = assay: Potentiation of TMZ-induced cytotoxicity against human SNB19 cells assessed as reduction in cell viability at 75 uM incubated for 72 hrs in presence of 2000 uM TMZ by MTT assay relative to TMZ alone; format: functional
SNB-19 [11] = assay: Potentiation of TMZ-induced cytotoxicity against human SNB19 cells assessed as combination index at 75 uM incubated for 72 hrs in presence of 2000 uM TMZ by MTT assay; format: functional
U-87 MG [12] = assay: Potentiation of TMZ-induced cytotoxicity against human U87MG cells assessed as combination index at 100 uM incubated for 72 hrs in presence of 2000 uM TMZ by MTT assay; format: functional, U-87MG ATCC
SNB-19 [13] = assay: Potentiation of TMZ-induced cytotoxicity against human SNB19 cells assessed as cell viability at 100 uM incubated for 72 hrs in presence of 1250 uM TMZ by MTT assay (Rvb =100%); format: functional
U-87 MG [14] = assay: Potentiation of TMZ-induced cytotoxicity against human U87MG cells assessed as cell viability at 100 uM incubated for 72 hrs in presence of 2500 uM TMZ by MTT assay (reference value: 100%); format: functional, U-87MG ATCC
SNB-19 [15] = assay: Potentiation of TMZ-induced cytotoxicity against human SNB19 cells assessed as combination index at 100 uM incubated for 72 hrs in presence of 1250 uM TMZ by MTT assay; format: functional
U-87 MG [16] = assay: Potentiation of TMZ-induced cytotoxicity against human U87MG cells assessed as reduction in cell viability at 100 uM incubated for 72 hrs in presence of 2500 uM TMZ by MTT assay relative to TMZ alone; format: functional, U-87MG ATCC
U-87 MG [17] = assay: Potentiation of TMZ-induced cytotoxicity against human U87MG cells assessed as cell viability at 100 uM incubated for 72 hrs in presence of 2000 uM TMZ by MTT assay (reference value: 100%); format: functional, U-87MG ATCC
U-87 MG [18] = assay: Potentiation of TMZ-induced cytotoxicity against human U87MG cells assessed as combination index at 100 uM incubated for 72 hrs in presence of 2500 uM TMZ by MTT assay; format: functional, U-87MG ATCC
SNB-19 [19] = assay: Potentiation of TMZ-induced cytotoxicity against human SNB19 cells assessed as reduction in cell viability at 100 uM incubated for 72 hrs in presence of 1250 uM TMZ by MTT assay relative to TMZ alone; format: functional
U-87 MG [20] = assay: Potentiation of TMZ-induced cytotoxicity against human U87MG cells assessed as reduction in cell viability at 100 uM incubated for 72 hrs in presence of 2000 uM TMZ by MTT assay relative to TMZ alone; format: functional, U-87MG ATCC

Sequence of Tyrosyl-DNA phosphodiesterase 1 (Homo sapiens, UniProt Q9NUW8) (Q9NUW8 whole entry): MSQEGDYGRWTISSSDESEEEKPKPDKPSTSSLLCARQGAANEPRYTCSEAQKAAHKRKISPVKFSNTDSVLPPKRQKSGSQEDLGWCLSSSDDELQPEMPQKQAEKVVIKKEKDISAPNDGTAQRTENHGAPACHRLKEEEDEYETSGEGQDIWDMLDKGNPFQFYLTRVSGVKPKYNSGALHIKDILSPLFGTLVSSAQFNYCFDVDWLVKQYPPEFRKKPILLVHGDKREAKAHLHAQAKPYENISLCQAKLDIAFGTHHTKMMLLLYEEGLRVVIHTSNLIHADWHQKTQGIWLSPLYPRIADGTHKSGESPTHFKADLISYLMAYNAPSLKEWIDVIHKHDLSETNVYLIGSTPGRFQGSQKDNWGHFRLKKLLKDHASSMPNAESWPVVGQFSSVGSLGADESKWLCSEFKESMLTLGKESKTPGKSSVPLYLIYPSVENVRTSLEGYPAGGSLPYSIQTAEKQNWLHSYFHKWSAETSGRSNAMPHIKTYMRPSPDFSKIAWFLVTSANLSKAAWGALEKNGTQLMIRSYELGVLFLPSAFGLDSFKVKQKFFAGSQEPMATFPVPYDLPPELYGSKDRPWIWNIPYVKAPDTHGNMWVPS
Sequence of Poly [ADP-ribose] polymerase 1 (Homo sapiens) (P09874 whole entry): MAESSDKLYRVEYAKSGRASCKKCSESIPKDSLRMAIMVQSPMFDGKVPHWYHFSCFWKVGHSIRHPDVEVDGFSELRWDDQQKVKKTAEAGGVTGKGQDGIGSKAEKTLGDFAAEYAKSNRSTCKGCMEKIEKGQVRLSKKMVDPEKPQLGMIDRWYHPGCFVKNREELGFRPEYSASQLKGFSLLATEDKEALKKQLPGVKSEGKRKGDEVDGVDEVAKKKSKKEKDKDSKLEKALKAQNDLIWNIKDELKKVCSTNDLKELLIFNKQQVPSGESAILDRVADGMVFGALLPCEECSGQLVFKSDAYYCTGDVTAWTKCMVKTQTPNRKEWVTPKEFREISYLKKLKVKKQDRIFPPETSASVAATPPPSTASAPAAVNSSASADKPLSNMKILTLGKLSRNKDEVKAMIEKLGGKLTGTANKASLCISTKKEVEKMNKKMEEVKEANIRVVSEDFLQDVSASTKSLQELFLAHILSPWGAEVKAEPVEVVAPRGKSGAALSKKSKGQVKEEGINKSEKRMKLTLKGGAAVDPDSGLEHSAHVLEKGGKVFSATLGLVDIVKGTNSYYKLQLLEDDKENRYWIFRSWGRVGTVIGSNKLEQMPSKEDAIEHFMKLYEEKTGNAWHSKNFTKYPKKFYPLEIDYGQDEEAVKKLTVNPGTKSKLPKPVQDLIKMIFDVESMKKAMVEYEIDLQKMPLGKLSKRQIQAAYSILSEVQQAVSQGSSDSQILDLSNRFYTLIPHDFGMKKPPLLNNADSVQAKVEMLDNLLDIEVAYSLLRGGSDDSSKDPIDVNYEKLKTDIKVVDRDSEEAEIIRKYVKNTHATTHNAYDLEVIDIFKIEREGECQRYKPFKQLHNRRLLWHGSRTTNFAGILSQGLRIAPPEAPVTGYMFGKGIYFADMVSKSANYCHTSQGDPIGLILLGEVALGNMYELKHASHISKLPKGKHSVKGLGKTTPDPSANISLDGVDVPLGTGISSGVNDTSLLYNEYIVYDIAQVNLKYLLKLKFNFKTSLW
Sequence of Tyrosyl-DNA phosphodiesterase 1 (Homo sapiens, UniProt Q9NUW8, H493R) (Q9NUW8 whole entry H493R): as the sequence (Q9NUW8 whole entry) above, with H493R counted along it
Sequence of Poly [ADP-ribose] polymerase 2 (Homo sapiens) (Q9UGN5 whole entry): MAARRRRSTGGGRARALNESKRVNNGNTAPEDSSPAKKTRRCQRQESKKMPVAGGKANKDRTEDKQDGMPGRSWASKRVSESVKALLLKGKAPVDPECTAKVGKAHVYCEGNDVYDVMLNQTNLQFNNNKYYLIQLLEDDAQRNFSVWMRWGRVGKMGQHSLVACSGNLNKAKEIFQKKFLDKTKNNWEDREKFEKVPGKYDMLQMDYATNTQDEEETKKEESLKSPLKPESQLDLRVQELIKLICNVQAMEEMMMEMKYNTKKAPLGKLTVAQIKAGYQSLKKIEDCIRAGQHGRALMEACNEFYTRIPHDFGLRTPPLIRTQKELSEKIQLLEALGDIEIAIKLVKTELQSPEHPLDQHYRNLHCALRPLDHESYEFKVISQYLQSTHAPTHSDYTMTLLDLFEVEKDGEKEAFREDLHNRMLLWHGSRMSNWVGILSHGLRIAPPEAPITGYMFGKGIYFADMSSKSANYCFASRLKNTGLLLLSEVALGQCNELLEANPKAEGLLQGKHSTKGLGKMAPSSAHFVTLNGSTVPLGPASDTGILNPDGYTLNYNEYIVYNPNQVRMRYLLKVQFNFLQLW

SMILES	IC50 [1] [µM]	IC50 (U-87 MG [2]) [µM]	IC50 (SNB-19 [3]) [µM]	Activity [4] [%]	IC50 [5] [µM]	IC50 (T98G) [µM]	IC50 [6] [µM]	IC50 (A549) [µM]	IC50 (U-937) [µM]	IC50 [7] [µM]	Activity [8] [%]	IC50 (MCF7) [µM]	IC50 (WI-38) [µM]	Activity (SNB-19 [9]) [%]	fold change (FC) (SNB-19 [10])	CI (SNB-19 [11])	CI (U-87 MG [12])	Activity (SNB-19 [13]) [%]	Activity (U-87 MG [14]) [%]	CI (SNB-19 [15])	also measured
CCNC(=S)NC[C@]1(C)CCC[C@]2(C)c3ccc(C(C)C)cc3CC[C@@H]12	2.3	> 100	< 10	116	> 100	> 100	> 50	> 100	18.7	> 100	100										
C=CCNC(=S)NC[C@]1(C)CCC[C@]2(C)c3ccc(C(C)C)cc3CC[C@@H]12	0.57	> 100	< 10	98	> 100	> 100	> 50	100	22.2	> 100	104	10	50								
CC(C)c1ccc2c(c1)CC[C@H]1[C@](C)(CNC(=O)Nc3ccccc3)CCC[C@]21C	0.95	> 100	17	129	> 100	> 100	24.1	> 100	> 100	> 100	106	> 100	> 100								
CC(C)c1ccc2c(c1)CC[C@H]1[C@](C)(CNC(=O)Nc3ccc(Cl)cc3)CCC[C@]21C	0.28	> 100	< 10	93	> 100	21.2	34.1	> 100	15	> 100	93	52	> 100								
CC(C)c1ccc2c(c1)CC[C@H]1[C@](C)(CNC(=O)NC3CCCCC3)CCC[C@]21C	0.5	> 100	< 10	99	> 100	> 100	39.2	> 100	> 100	> 100	96	> 100	52								
CC(C)c1ccc2c(c1)CC[C@H]1[C@](C)(CNC(=O)NCCCCCCNC(=O)NC[C@]3(C)CCC[C@]4(C)c5ccc(C(C)C)cc5CC[C@@H]34)CCC[C@]21C	0.19	> 100	> 100	142	> 100	> 100	9.3	> 100	> 100	> 100	99	> 100	> 100	70.3	1.4	0.15	1.79	88.9	59.3	0.92	fold change (FC) (U-87 MG [16]): 1.7; Activity (U-87 MG [17]): 109.8%; CI (U-87 MG [18]): 0.43
CCNC(=O)NC[C@]1(C)CCC[C@]2(C)c3ccc(C(C)C)cc3CC[C@@H]12	3.7	> 100	< 10	116	> 100	> 100	> 50	> 100	34.8	> 100	100										
CC(C)c1ccc2c(c1)CC[C@H]1[C@](C)(CNC(=O)NC34CC5CC(CC(C5)C3)C4)CCC[C@]21C	0.1	> 100	> 100	107	> 100	> 100	19.3	> 100		> 100	79			63.7	1.6	0.13	0.44	61.3	58.2	0.25	fold change (FC) (SNB-19 [19]): 1.6; fold change (FC) (U-87 MG [20]): 1.4; fold change (FC) (U-87 MG [16]): 1.7; Activity (U-87 MG [17]): 72%; CI (U-87 MG [18]): 0.43
Cc1ccc(NC(=O)NC[C@]2(C)CCC[C@]3(C)c4ccc(C(C)C)cc4CC[C@@H]23)cc1NC(=O)NC[C@]1(C)CCC[C@]2(C)c3ccc(C(C)C)cc3CC[C@@H]12	0.11	> 100	> 100	135	> 100	> 100	5.4	> 100	> 100	> 100	83	> 100	> 100	84.4	1.2	0.27	1.03	99.5	82.1	0.99	fold change (FC) (U-87 MG [16]): 1.2; Activity (U-87 MG [17]): 100.7%; CI (U-87 MG [18]): 0.63
CC(C)c1ccc2c(c1)CC[C@H]1[C@](C)(CNC(=S)Nc3ccccc3)CCC[C@]21C	0.71	> 100		116	> 100		19.9	> 100	> 100	> 100	98	26	70								
CNC(=S)NC[C@]1(C)CCC[C@]2(C)c3ccc(C(C)C)cc3CC[C@@H]12	1.49	> 100	< 10	114	> 100	73.3	> 50	19.7	16.8	> 100	110										
CC(C)c1ccc2c(c1)CC[C@H]1[C@](C)(CNC(=O)NCC3(C)CC(NC(=O)NC[C@]4(C)CCC[C@]5(C)c6ccc(C(C)C)cc6CC[C@@H]45)CC(C)(C)C3)CCC[C@]21C (some centres not stated)	0.09	> 100	> 100	94	> 100	> 100	5.4	> 100	> 100	> 100	92	> 100	> 100	89	1.1	0.34	1.7	97.3	90.9	0.97	fold change (FC) (U-87 MG [16]): 1.1; Activity (U-87 MG [17]): 109.2%; CI (U-87 MG [18]): 0.77
